This passage reports IC50, Ki and EDmin results from ChEMBL document CHEMBL1136239, “Bicyclo[2.2.1]heptanes as novel triple re-uptake inhibitors for the treatment of depression” (Bioorg Med Chem Lett, 2003).

Structures are written as SMILES.

In assay [1] the target is T1, Sodium-dependent dopamine transporter (Homo sapiens, UniProt Q01959). Put plainly: In vitro inhibition of DA re-uptake into synaptosome. Format: functional, tissue-based, Brain.
Assay [2] concerns the target T1, Sodium-dependent dopamine transporter. The assay is described as follows: Displacement of [3H]WIN-35428 from Dopamine transporter. A digest of the protocol:
(§1)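 Radioligand binding: inhibitory binding constants measured against a known radiolabelled re-uptake inhibitor. Ligands were [3H]citalopram for SERT, [3H]WIN35,428 for DAT and [3H]nisoxetine for NET. Values are means of three experiments; minimum significant ratio < 3.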
A general note: In a radioligand displacement assay an active substance lowers the binding of a labelled ligand.

In assay [3] the target is T2, Sodium-dependent serotonin transporter (Homo sapiens, UniProt P31645). The assay is described as follows: In vitro ability of compound to inhibit 5-HT re-uptake of radiolabeled [3H]-tritium transmitter into synaptosome. The class given is tissue-based, Brain.
T2 sequence (P31645 whole entry): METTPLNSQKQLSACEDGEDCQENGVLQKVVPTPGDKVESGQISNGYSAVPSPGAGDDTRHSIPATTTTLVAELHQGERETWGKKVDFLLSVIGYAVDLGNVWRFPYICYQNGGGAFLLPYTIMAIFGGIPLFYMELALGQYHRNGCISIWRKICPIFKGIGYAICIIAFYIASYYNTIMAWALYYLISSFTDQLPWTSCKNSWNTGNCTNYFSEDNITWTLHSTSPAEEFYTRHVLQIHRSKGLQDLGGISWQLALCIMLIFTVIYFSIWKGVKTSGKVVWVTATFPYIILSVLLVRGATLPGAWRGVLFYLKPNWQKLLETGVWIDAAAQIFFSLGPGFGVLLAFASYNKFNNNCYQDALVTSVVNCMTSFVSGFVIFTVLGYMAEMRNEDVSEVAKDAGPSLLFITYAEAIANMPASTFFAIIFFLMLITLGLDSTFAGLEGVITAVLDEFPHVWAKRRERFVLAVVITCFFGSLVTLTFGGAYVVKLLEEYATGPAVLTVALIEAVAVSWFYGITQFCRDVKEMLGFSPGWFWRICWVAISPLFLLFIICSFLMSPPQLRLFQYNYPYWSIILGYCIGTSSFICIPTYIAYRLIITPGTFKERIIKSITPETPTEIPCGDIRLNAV
Assay [4] concerns the target T2, Sodium-dependent serotonin transporter. Put plainly: Displacement of [3H]-citalopram from Serotonin transporter. A digest of the protocol:
as §1

Assay [5] deals with T3, Sodium-dependent noradrenaline transporter (Homo sapiens, UniProt P23975). The assay is described as follows: Displacement of [3H]-Nisoxetine from norepinephrine transporter.
T3 sequence (P23975 whole entry): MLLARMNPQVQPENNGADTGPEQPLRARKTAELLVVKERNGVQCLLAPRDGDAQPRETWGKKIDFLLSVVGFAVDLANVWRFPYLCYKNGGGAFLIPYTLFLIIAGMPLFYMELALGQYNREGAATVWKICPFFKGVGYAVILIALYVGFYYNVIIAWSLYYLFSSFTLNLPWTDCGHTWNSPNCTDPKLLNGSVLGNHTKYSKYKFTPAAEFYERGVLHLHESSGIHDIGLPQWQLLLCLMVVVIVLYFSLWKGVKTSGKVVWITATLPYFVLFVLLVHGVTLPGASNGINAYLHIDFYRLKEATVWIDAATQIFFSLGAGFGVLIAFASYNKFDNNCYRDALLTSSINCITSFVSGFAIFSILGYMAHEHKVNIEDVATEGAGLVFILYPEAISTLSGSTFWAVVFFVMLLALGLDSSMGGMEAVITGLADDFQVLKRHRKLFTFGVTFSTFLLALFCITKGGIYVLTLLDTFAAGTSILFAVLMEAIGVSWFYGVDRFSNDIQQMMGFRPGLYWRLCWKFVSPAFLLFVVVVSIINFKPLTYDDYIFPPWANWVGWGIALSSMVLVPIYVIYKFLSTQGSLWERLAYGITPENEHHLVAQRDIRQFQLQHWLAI
In assay [6] the target is Sodium-dependent serotonin transporter (Mus musculus) (UniProt Q60857). Put plainly: In vivo potentiation of compound towards Serotonin transporter after po administration. The class given is functional, organism-based. A digest of the protocol: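 Oral dosing, read-out from the 5-HTP test. The value is the minimum effective dose (EDmin) in mg/kg po.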
Sequence of Sodium-dependent serotonin transporter (Mus musculus) (Q60857 whole entry): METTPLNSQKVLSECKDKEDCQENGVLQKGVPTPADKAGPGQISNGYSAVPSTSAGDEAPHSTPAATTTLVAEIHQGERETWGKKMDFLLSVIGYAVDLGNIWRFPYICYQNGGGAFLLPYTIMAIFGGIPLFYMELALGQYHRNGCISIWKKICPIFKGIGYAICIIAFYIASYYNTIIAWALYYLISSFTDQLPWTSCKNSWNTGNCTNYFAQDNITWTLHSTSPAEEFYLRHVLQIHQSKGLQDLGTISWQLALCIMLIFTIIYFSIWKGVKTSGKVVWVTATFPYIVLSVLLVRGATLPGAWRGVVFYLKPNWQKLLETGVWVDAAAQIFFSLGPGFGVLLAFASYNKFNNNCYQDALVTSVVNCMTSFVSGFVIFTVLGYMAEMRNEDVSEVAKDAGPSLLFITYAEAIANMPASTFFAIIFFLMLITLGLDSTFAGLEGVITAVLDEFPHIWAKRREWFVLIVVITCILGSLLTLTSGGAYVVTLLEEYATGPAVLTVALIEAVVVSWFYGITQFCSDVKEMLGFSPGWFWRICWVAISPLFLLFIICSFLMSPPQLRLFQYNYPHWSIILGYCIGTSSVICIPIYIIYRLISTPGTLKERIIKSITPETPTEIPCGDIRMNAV
In assay [7] the target is T3, Sodium-dependent noradrenaline transporter. Put plainly: In vitro inhibition of [3H]NE re-uptake into synaptosome. The class given is functional, tissue-based, Brain.
Assay [8] has the same target. The assay is described as follows: Compound was tested for its ability to displace […] from norepinephrine transporter.
Assay [9] addresses Sodium-dependent dopamine transporter (Mus musculus) (UniProt Q61327). Put plainly: In vivo potentiation of compound towards Dopamine transporter after po administration was determined in mouse using mouse locomotor activity […]. The class given is functional, organism-based. Put shortly: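 Given by mouth and assessed in the MLA (locomotor activity) test. Reported as the minimum effective dose (EDmin), mg/kg po.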

Assay [10] addresses Sodium-dependent noradrenaline transporter (Mus musculus) (UniProt O55192). The assay is described as follows: In vivo potentiation of compound towards norepinephrine transporter after po administration was determined in mouse using mouse apomorphine hypothermia. The class given is functional, organism-based. Put shortly: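 Apomorphine (APO) test after oral administration. The result is expressed as the minimum effective dose (EDmin), mg/kg po.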

T1 sequence (Q01959 whole entry): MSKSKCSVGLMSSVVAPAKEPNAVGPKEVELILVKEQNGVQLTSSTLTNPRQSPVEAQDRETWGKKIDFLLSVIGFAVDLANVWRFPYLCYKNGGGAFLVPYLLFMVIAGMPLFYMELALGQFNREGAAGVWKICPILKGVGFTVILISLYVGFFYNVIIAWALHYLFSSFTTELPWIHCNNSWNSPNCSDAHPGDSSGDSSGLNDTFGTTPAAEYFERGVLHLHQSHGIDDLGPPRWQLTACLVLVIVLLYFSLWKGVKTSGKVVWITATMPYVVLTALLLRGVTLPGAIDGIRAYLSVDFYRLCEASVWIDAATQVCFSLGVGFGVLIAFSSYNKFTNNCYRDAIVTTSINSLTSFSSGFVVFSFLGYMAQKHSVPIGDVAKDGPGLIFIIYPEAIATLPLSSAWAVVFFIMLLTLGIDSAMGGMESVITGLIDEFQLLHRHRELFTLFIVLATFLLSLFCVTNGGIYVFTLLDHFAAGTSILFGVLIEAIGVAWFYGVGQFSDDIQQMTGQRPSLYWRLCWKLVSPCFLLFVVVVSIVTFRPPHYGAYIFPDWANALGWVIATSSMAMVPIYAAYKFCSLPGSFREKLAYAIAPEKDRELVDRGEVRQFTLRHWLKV
Sequence of Sodium-dependent dopamine transporter (Mus musculus) (Q61327 whole entry): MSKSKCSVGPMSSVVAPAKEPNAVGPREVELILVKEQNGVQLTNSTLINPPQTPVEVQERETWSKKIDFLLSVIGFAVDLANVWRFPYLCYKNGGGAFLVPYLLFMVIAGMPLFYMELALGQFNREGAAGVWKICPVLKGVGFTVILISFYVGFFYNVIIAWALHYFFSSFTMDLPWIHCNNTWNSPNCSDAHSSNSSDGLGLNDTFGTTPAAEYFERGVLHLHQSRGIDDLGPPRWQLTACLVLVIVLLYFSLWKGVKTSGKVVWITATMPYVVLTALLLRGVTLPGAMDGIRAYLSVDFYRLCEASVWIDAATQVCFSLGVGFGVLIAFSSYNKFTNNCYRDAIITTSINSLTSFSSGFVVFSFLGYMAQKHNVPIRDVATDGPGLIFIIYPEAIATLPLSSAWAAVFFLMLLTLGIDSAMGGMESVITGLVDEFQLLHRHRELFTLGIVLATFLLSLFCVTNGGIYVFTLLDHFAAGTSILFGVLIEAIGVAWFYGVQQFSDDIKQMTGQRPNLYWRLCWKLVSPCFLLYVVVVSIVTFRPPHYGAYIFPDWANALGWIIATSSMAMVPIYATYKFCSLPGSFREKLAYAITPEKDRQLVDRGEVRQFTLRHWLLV
Sequence of Sodium-dependent noradrenaline transporter (Mus musculus) (O55192 whole entry): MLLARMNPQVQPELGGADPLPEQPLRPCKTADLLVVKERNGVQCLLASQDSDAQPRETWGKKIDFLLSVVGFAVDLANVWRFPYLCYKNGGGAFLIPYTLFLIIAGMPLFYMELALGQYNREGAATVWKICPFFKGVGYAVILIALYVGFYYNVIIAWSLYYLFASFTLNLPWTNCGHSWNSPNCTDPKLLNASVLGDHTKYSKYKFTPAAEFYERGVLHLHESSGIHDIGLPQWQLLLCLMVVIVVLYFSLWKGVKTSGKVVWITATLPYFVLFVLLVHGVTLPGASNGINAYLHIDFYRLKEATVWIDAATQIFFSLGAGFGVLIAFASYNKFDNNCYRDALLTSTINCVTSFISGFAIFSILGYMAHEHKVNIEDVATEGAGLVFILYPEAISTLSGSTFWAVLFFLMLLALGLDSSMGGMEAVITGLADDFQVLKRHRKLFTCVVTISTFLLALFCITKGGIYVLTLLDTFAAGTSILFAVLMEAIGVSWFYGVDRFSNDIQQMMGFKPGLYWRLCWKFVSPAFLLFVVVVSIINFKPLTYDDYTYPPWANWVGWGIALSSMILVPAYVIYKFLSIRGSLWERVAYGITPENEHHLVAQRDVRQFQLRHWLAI

As for `CN(C)C[C@H]1C2CCC(CC2)[C@@H]1c1cccc(Cl)c1`, the results for the 50% inhibitory concentration (IC50) in assay [1] and in [3] were 0.165 µM and 0.303 µM, respectively. Besides, the Ki in assay [2] was found to be 0.064 µM; in assay [4] it was 0.025 µM.
For `CN(C)C[C@H]1C2CCC(C2)[C@@H]1c1ccc2cc(O)ccc2c1` (stereo partly specified), the inhibition constant Ki in assay [2] is 0.006 µM; in assay [4] it was 0.047 µM; in assay [5], 0.05 µM.
Consider `CN(C)CC1C2CCC(C2)C1c1ccc2ccccc2c1` (stereo unspecified), for which the values for the half-maximal inhibitory concentration (IC50) in [1] and in assay [3] were 0.095 µM and 0.01 µM, respectively. Also, the Ki in assay [2] was determined as 0.018 µM; in assay [4], 0.0028 µM.
Turning to `CNC[C@H]1C2CCC(C2)[C@@H]1c1ccc2cc(OC)ccc2c1` (stereo partly specified), the Ki in [2] stood at 0.06 µM; in assay [4], 0.012 µM; in assay [5], 0.12 µM.
The matching figures for `COc1ccc2cc([C@H]3C4CCC(C4)[C@@H]3CN(C)C)ccc2c1` (stereo partly specified): 0.064 µM, 0.025 µM and 0.068 µM.
`CNC[C@H]1C2CCC(C2)[C@@H]1c1ccc2ccccc2c1` (stereo partly specified): the figures for the IC50 in assay [1] and in assay [3] were 0.086 µM and 0.009 µM, respectively. For the same molecule, the Ki in assay [2] amounted to 0.041 µM; in [4], 0.0036 µM.
`CN(C)C[C@H]1C2CCC(C2)[C@@H]1c1ccc2cc(F)ccc2c1` (stereo partly specified): the figures for the Ki in assay [2], in [4] and in assay [5] were 0.05 µM, 0.0026 µM and 0.385 µM, respectively.
With `CN(C)C[C@@H]1C2CCC(C2)[C@H]1c1ccc2ccccc2c1` (stereo partly specified), the values for the IC50 in assay [1] and in assay [3] were 0.093 µM and 0.02 µM, respectively. The results for the Ki in assay [2] and in [4] were 0.038 µM and 0.0058 µM, respectively. In addition, the EDmin in assay [6] is > 20 mg/kg.
Consider `CN(C)C[C@@H]1C2CCC(CC2)[C@@H]1c1ccc(Cl)c(Cl)c1`, for which the half-maximal inhibitory concentration (IC50) in assay [1] was 0.028 µM; in assay [7], 0.022 µM; in assay [3], 0.27 µM. Also, the inhibition constant (Ki) in assay [2] turned out to be 0.0072 µM; in assay [8] it was 0.044 µM; in [4] it was 0.057 µM.
As to `CN(C)CC1C2CCC(C2)C1c1cccc2ccccc12` (stereo unspecified), the IC50 worked out at 1.51 µM in assay [1] and 0.093 µM in [3]. Further, the Ki in assay [2] was 0.43 µM; in [4], 0.052 µM.
Consider `CNC[C@H]1C2CCC(C2)[C@@H]1c1ccc2cc(F)ccc2c1` (stereo partly specified), for which the Ki in [2] worked out at 0.072 µM; in assay [4] it was 0.0044 µM; in assay [5], 0.316 µM.
For the molecule `CN(C)C[C@H]1C2CCC(C2)[C@@H]1c1ccc2ccccc2c1` (stereo partly specified), the figures for the EDmin in [9], in assay [10] and in [6] were 40 mg/kg, 25 mg/kg and 5 mg/kg, respectively. In addition, the IC50 in [1] was determined as 0.076 µM; in assay [3], 0.009 µM. For the same molecule, the figures for the Ki in [2] and in assay [4] were 0.025 µM and 0.0023 µM, respectively.
Turning to `CNCC1C2CCC(C2)C1c1ccc2ccccc2c1` (stereo unspecified), the EDmin in assay [9] is 25 mg/kg; in assay [10] it was 20 mg/kg; in [6], 20 mg/kg. The values for the IC50 in assay [1] and in [3] were 0.087 µM and 0.05 µM, respectively. In addition, the Ki in assay [2] is 0.025 µM; in assay [4], 0.0049 µM.

The IC50 is the point on the concentration scale where inhibition reaches its midpoint. The low end stands for higher potency, the high end for lower potency. The term Ki denotes a dissociation constant, usually derived from enzyme kinetics or from competition with a known ligand. A lower Ki goes with higher affinity.
